Laboratory results as given in ChEMBL document CHEMBL1132167, “Flavonoid-related modulators of multidrug resistance: synthesis, pharmacological activity, and structure-activity relationships” (J Med Chem, 1999).

Experiments:
[1] = Modulation factor: IC50(DOX alone)/IC50(DOX+modulator).; type: functional
Procedure, shortened: (§1)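 K562/DOX human erythroleukemia cells (doxorubicin-selected, Pgp-overexpressing; RPMI-1640 + 10% FCS) exposed 72 h to seven graded doxorubicin concentrations (six wells each) plus tested compound at 1 or 5 μM, DMSO ≤0.1% final. MTT formazan dissolved in DMSO, A570 read. Survival relative to untreated wells; DOX IC50 by linear interpolation; MF = IC50(DOX alone)/IC50(DOX + compound). Mean of ≥2 independent experiments.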

[2] = biological target: T1, ATP-dependent translocase ABCB1 (Homo sapiens, UniProt P08183); assay: Pgp transport inhibitory activity at 5 uM was measured by JC-1 accumulation assay method using JC-1 as substrate; type: functional
Procedure, shortened: (§2)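 JC-1 stock (1 mg/mL in DMSO) diluted to 5 μg/mL in PBS with 1 g/L glucose, then filtered to remove aggregates (monomer 0.2 μM final). Washed K562/DOX cells at 5×10^5/mL were incubated with JC-1 and compound concurrently at 37 °C, DMSO ≤0.5%. Fluorescence (485/590 nm) was followed to plateau, about 2 h. Accumulation is expressed as % of the 5 μM S9788 plate control after subtracting JC-1 alone. Mean of ≥2 experiments.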

K562 [3] = assay: Ability to potentiate DOX cytotoxicity on K562/DOX MDR cells. Cell survival was assayed by MTT conversion; type: functional, cell-based; details: Homo sapiens; procedure, shortened: as §1
[4] = biological target: T1, ATP-dependent translocase ABCB1; assay: Pgp transport inhibitory activity at 1 uM was measured by JC-1 accumulation assay method using JC-1 as substrate; type: functional; procedure, shortened: as §2
K562 [5] = assay: Modulation factor: IC50(DOX alone)/IC50(DOX+modulator); type: functional, Homo sapiens; procedure, shortened: as §1
[6] = biological target: T1, ATP-dependent translocase ABCB1; assay: Pgp transport inhibitory activity at 10 uM was measured by JC-1 accumulation assay method using JC-1 as substrate; type: functional; procedure, shortened: as §2
[7] = (§3) modulation factor: IC50 (uM); type: functional
[8] = as §3; type: functional; remark: listed apart in the source

T1 sequence (P08183 whole entry): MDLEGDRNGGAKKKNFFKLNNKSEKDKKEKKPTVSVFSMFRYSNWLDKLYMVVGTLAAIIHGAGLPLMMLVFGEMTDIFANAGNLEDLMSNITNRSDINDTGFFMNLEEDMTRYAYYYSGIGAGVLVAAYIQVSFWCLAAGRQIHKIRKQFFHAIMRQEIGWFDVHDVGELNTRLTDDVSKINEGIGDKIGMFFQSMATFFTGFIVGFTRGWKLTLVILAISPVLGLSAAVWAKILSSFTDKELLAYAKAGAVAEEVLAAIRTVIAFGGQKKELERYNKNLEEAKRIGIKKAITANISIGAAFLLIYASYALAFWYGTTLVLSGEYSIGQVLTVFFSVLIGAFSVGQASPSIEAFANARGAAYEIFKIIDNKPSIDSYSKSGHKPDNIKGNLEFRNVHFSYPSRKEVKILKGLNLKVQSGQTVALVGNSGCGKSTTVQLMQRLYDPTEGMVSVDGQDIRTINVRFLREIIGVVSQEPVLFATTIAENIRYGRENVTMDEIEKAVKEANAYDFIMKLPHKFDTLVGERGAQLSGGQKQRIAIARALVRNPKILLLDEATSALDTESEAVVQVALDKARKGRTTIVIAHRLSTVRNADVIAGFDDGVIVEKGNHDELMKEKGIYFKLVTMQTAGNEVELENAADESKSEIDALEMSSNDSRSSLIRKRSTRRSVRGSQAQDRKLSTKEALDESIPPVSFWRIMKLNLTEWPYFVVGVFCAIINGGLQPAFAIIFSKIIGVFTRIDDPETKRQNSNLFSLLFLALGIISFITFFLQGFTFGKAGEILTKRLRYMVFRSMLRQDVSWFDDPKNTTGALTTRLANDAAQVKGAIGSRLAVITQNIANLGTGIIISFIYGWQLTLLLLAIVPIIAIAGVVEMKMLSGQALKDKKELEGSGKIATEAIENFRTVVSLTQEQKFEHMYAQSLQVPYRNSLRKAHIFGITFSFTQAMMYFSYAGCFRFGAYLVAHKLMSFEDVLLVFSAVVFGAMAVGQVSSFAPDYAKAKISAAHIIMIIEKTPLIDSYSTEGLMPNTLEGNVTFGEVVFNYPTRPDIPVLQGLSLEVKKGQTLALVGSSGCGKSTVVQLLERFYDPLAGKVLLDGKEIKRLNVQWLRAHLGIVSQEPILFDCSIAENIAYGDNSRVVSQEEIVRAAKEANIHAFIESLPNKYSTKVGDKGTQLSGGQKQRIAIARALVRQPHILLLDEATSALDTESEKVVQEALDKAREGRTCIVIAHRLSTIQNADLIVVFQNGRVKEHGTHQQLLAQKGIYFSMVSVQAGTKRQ

Row | Structure (SMILES) | Modulation factor [1] | Relative JC-1 accumulation [2] | IC50 (K562 [3]) [µM] | Relative JC-1 accumulation [4] | Modulation factor (K562 [5]) | Relative JC-1 accumulation [6] | Modulation factor [7] | Modulation factor [8]
1 | CCOC(=O)COc1cc(-c2cc(=O)c3c(O)cc(OCC(=O)N4CCN(Cc5ccc(Cl)cc5)CC4)cc3o2)ccc1OC | 22 | 14 | 14 | 6 | 4 | 23 | – | –
2 | COc1ccc(-c2cc(=O)c3c(OCC(=O)N4CCN(Cc5ccc(OC)c(OC)c5OC)CC4)cc(OCc4ccccc4)cc3o2)cc1OCc1ccccc1 | – | 50 | 8 | 28 | – | 56 | 45 | 14
3 | CCOC(=O)COc1cc(-c2cc(=O)c3c(O)cc(OCC(=O)N4CCN(Cc5cc(OC)c(OC)c(OC)c5)CC4)cc3o2)ccc1OC | 31 | 26 | > 20 | 2 | 3 | 24 | – | –
4 | COc1ccc(/C=C/C(=O)c2c(O)cc(OCC(=O)N3CCN(Cc4ccc(OC)c(OC)c4OC)CC3)cc2O)cc1O | – | 17 | > 20 | 3 | – | 21 | 45 | 9
5 | COc1ccc(C2CC(=O)c3c(O)cc(OCC(=O)N4CC[N+](C)(Cc5ccc(OC)c(OC)c5OC)CC4)cc3O2)cc1O.[I-] (configuration not stated) | 1 | 0 | > 20 | 0 | – | 0 | – | –
6 | COc1ccc(C2CC(=O)c3c(O)cc(OCC(=O)N4CCN(Cc5cc(OC)c(OC)c(OC)c5)CC4)cc3O2)cc1O (configuration not stated) | 21 | 3 | > 20 | 0 | 2 | 8 | – | –
7 | COc1ccc(C2CC(=O)c3c(OC(C)=O)cc(OCC(=O)N4CCN(Cc5ccc(OC)c(OC)c5OC)CC4)cc3O2)cc1OC(C)=O (configuration not stated) | – | 55 | > 20 | 2 | – | 75 | 31 | 10
8 | CCOC(=O)COc1cc(OCC(=O)N2CCN(Cc3ccc(OC)c(OC)c3OC)CC2)c2c(=O)cc(-c3ccc(OC)c(OCC(=O)OCC)c3)oc2c1 | 1 | 10 | > 20 | 1 | – | 59 | – | –
9 | CCOC(=O)COc1cc(-c2cc(=O)c3c(O)cc(OCC(=O)N4CCN(Cc5ccc(OC)c(OC)c5)CC4)cc3o2)ccc1OC | 23 | 28 | > 20 | 3 | 4 | 27 | – | –
10 | CCOC(=O)COc1cc(-c2cc(=O)c3c(O)cc(OCC(=O)N4CCN(Cc5cccc(OC)c5OC)CC4)cc3o2)ccc1OC | 24 | 22 | > 20 | 2 | 5 | 28 | – | –
11 | COc1ccc(C2CC(=O)c3c(O)cc(OCC(=O)N4CCN(Cc5ccc(OC)c(OC)c5OC)CC4)cc3O2)cc1OC(C)=O (configuration not stated) | – | 82 | > 20 | 33 | – | 91 | 31 | 8
12 | COc1ccc(-c2cc(=O)c3c(OCC(=O)N4CCN(Cc5ccc(OC)c(OC)c5OC)CC4)cc(O)cc3o2)cc1O | 1 | 0 | > 20 | 0 | – | 0 | – | –
13 | COc1ccc(-c2cc(=O)c3c(O)cc(O)cc3o2)cc1OCC(=O)N1CCN(Cc2ccc(OC)c(OC)c2OC)CC1 | – | 0 | > 20 | 0 | – | 0 | 1 | –
14 | CCOC(=O)COc1cc(-c2cc(=O)c3c(O)cc(OCC(=O)N4CCN(Cc5ccccc5)CC4)cc3o2)ccc1OC | 21 | 35 | > 20 | 10 | 4 | 38 | – | –
15 | COc1ccc(C2CC(=O)c3c(O)cc(OCC(=O)N4CCN(Cc5ccc(OC)c(OC)c5OC)CC4)cc3O2)cc1O (configuration not stated) | 42 | 50 | 16 | 4 | 11 | 69 | – | –
16 | CCOC(=O)COc1cc(O)c2c(=O)cc(-c3ccc(OC)c(OCC(=O)N4CCN(Cc5ccc(OC)c(OC)c5)CC4)c3)oc2c1 | 25 | 26 | 9 | 4 | 2 | 31 | – | –
17 | COc1ccc(CCN(C)CCCC(C#N)(c2ccc(OC)c(OC)c2)C(C)C)cc1OC (configuration not stated) [VERAPAMIL] | – | – | 37 | – | – | – | 31 | 7
18 | COc1ccc(-c2cc(=O)c3c(O)cc(OCC(=O)N4CCN(Cc5ccc(OC)c(OC)c5OC)CC4)cc3o2)cc1O | 78 | 50 | 6 | 4 | 11 | 30 | – | –
19 | COc1ccc(C2CC(=O)c3c(O)cc(OCC(=O)N4CCN(Cc5ccc(OC)c(OC)c5)CC4)cc3O2)cc1O (configuration not stated) | 31 | 9 | > 20 | 0 | 4 | 31 | – | –
20 | COc1ccc(-c2cc(=O)c3c(O)cc(O[C@@H]4O[C@H](CO[C@@H]5O[C@@H](C)[C@H](O)[C@@H](O)[C@H]5O)[C@@H](O)[C@H](O)[C@H]4O)cc3o2)cc1OCC(=O)N1CCN(Cc2ccc(OC)c(OC)c2OC)CC1 | – | 0 | > 20 | 0 | – | 0 | 1 | –
21 | CCOC(=O)COc1cc(O)c2c(=O)cc(-c3ccc(OC)c(OCC(=O)N4CCN(Cc5ccccc5Cl)CC4)c3)oc2c1 | 7 | 13 | > 20 | 7 | 2 | 24 | – | –
22 | CCOC(=O)COc1cc(-c2cc(=O)c3c(O)cc(OCC(=O)N4CCN(Cc5ccc(OC)c(OC)c5OC)CC4)cc3o2)ccc1OC | 22 | 69 | > 20 | 14 | 9 | 73 | – | –
23 | COc1ccc(-c2cc(=O)c3c(O)cc(O[C@@H]4O[C@H](CO)[C@H](O)[C@@H](O)[C@H]4O)cc3o2)cc1OCC(=O)N1CCN(Cc2ccc(OC)c(OC)c2OC)CC1 | – | 0 | > 20 | 0 | – | 0 | 1 | –
24 | CCOC(=O)COc1cc(O)c2c(=O)cc(-c3ccc(OC)c(OCC(=O)N4CCN(Cc5cc(OC)c(OC)c(OC)c5)CC4)c3)oc2c1 | 25 | 56 | 11 | 5 | 5 | 55 | – | –
25 | CCOC(=O)COc1cc(O)c2c(=O)cc(-c3ccc(OC)c(OCC(=O)N4CCN(Cc5ccc(OC)c(OC)c5OC)CC4)c3)oc2c1 | 17 | 56 | > 20 | 7 | 3 | 59 | – | –
26 | COc1ccc(CCC(=O)c2c(O)cc(OCC(=O)N3CCN(Cc4ccc(OC)c(OC)c4OC)CC3)cc2O)cc1O | – | – | > 20 | 2 | – | 5 | 3 | –
27 | COc1ccc(-c2cc(=O)c3c(O)cc(OCC(=O)N4CCN(Cc5ccc(OC)c(OC)c5OC)CC4)cc3o2)cc1OCC(=O)N1CCN(Cc2ccc(OC)c(OC)c2OC)CC1 | – | 60 | 2 | 22 | 1 | 53 | – | –
28 | COc1ccc(C2CC(=O)c3c(O)cc(OCC(=O)N4CCN(Cc5cccc(OC)c5OC)CC4)cc3O2)cc1O (configuration not stated) | 28 | 2 | > 20 | 0 | 4 | 6 | – | –
29 | COc1ccc(C2CC(=O)c3c(OC(=O)C(C)(C)C)cc(OCC(=O)N4CCN(Cc5ccc(OC)c(OC)c5OC)CC4)cc3O2)cc1OC(=O)C(C)(C)C (configuration not stated) | – | 82 | > 20 | 72 | – | 75 | 45 | 18
